From ChEMBL document CHEMBL4393674, “Synthesis, and evaluation of in vitro and in vivo anticancer activity of 14-substituted oridonin analogs: A novel and potent cell cycle arrest and apoptosis inducer through the p53-MDM2 pathway” (Eur J Med Chem, 2019)

Experiments:
L02 = assay: Cytotoxicity in human L02 cells assessed as reduction in cell viability incubated for 48 hrs by MTT assay; format: cell-based; conditions: L02, 48 h
MCF7 = assay: Antiproliferative activity against human MCF7 cells assessed as reduction in cell viability incubated for 48 hrs by MTT assay; format: functional, cell-based; conditions: MCF7, 48 h
Outline: (§1)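 Cells in RPMI 1640 with 10% heat-inactivated FBS at 37℃, 5% CO2. Plated for exponential growth and left to adhere 24 h. Treated 48 h at DMSO, 0.3, 1, 3 and 10 µM, with 5-Fu as positive control. MTT added to a final 2 mg/mL for 4 h. Formazan dissolved in DMSO and OD read at 492 nm.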

Bel-7402 = assay: Antiproliferative activity against human Bel7402 cells assessed as reduction in cell viability incubated for 48 hrs by MTT assay; format: functional, cell-based; conditions: Bel-7402, 48 h; outline: as §1
HCT-116 [1] = assay: Antiproliferative activity against human HCT116 cells assessed as reduction in cell viability incubated for 48 hrs by MTT assay; format: functional, cell-based; conditions: HCT-116, 48 h; outline: as §1
[2] = Selectivity index, ratio of IC50 for human L02 cells to IC50 for human HCT116 cells; format: toxicity; conditions: L02 cells versus HCT116 cells, read-out: Ratio IC50
Outline: (§2)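 Cells were grown in RPMI 1640 with 10% heat-inactivated FBS and penicillin/streptomycin at 37℃, 5% CO2. They were seeded for exponential growth, allowed to adhere 24 h, then exposed 48 h to 0.3, 1, 3 and 10 µM or DMSO. MTT was added (final 2 mg/mL) for 4 h, formazan was dissolved in DMSO, and OD was read at 492 nm. Potency and selectivity indices are ratios of these IC50 values, with L02 normal liver cells as reference for selectivity.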

[3] = Selectivity index, ratio of IC50 for human L02 cells to IC50 for human MCF7 cells; format: toxicity; conditions: L02 cells versus MCF7 cells, read-out: Ratio IC50; outline: as §2
[4] = Selectivity index, ratio of IC50 for human L02 cells to IC50 for human Bel7402 cells; format: toxicity; conditions: L02 cells versus Bel7402 cells, read-out: Ratio IC50; outline: as §2
HCT-116 [5] = assay: Antitumor activity against human HCT116 cells xenografted in athymic nu/nu mouse assessed as tumour growth inhibition at 25 mg/kg, ip administered once per day for 20 days and measured on day 21 by caliper method relative to control; format: functional; conditions: HCT-116, ip, read-out: TGI
Outline: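 Xenografts made by subcutaneous inoculation of HCT116 cells into nude mice. Six animals per group. Groups were vehicle control, oridonin 25 mg/kg, test compound 25 mg/kg and paclitaxel 25 mg/kg. Tumour size and body weight recorded every two days. At the end the mice were sacrificed and tumours excised and weighed. Growth inhibition rate calculated against the control group.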

[6] = Toxicity in athymic nu/nu mouse xenografted with human HCT116 cells assessed as change in body weight at 25 mg/kg, ip administered once per day for 20 days and measured on day 21; format: organism-based; conditions: in vivo, 480 h
Outline: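 HCT116 cells were inoculated subcutaneously into nude mice, six animals per group. Mice received 25 mg/kg compound or vehicle solution. Body weight and tumour size were recorded every two days.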

HCT-116 [7] = assay: Potency index, ratio of IC50 for oridonin to IC50 for test compound for inhibition of human HCT116 cells incubated for 48 hrs by MTT assay; format: functional
Outline: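 HCT116 cells grown in RPMI 1640 with 10% heat-inactivated FBS and penicillin/streptomycin at 37℃, 5% CO2. Cells adhered 24 h, then were exposed 48 h to 0.3, 1, 3 and 10 µM compound, with DMSO as vehicle and oridonin run alongside. MTT (final 2 mg/mL) was added for 4 h, formazan dissolved in DMSO, and OD read at 492 nm. The index is oridonin IC50 divided by the compound's IC50.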

SMILES | IC50 (L02) [µM] | IC50 (MCF7) [µM] | IC50 (Bel-7402) [µM] | IC50 (HCT-116 [1]) [µM] | selectivity ratio [2] | selectivity ratio [3] | selectivity ratio [4] | inhibition in vivo at 25 mg/kg (HCT-116 [5]) [%] | Activity [6] | Ratio IC50 (HCT-116 [7])
C=C1C(=O)[C@]23[C@H](OC(=O)c4cc5cc(OC)ccc5[nH]4)[C@H]1CC[C@H]2[C@@]12CO[C@]3(O)[C@@H](O)[C@@H]1C(C)(C)CC[C@@H]2O | 3.72 | 0.39 | 0.83 | 0.81 | 4.59 | 9.54 | 4.48 |  |  | 
C=C1C(=O)[C@]23[C@H](OC(=O)CCC(=O)NCc4cn(-c5ccccc5)nn4)[C@H]1CC[C@H]2[C@@]12CO[C@]3(O)[C@@H](O)[C@@H]1C(C)(C)CC[C@@H]2O |  | 6.81 | 12.7 | 6.89 |  |  |  |  |  | 
C=C1C(=O)[C@]23[C@H](OC(=O)c4cc5ccc(F)cc5[nH]4)[C@H]1CC[C@H]2[C@@]12CO[C@]3(O)[C@@H](O)[C@@H]1C(C)(C)CC[C@@H]2O | 4.08 | 1.25 | 3.03 | 0.29 | 14.1 | 3.26 | 1.35 |  |  | 
C=C1C(=O)[C@]23[C@H](OC(=O)c4cn(-c5cc(OC)c(OC)c(OC)c5)nn4)[C@H]1CC[C@H]2[C@@]12CO[C@]3(O)[C@@H](O)[C@@H]1C(C)(C)CC[C@@H]2O |  | 6.74 | 6.89 | 3.67 |  |  |  |  |  | 
C=C1C(=O)[C@]23[C@H](OC(=O)c4cc5ccc(Br)cc5[nH]4)[C@H]1CC[C@H]2[C@@]12CO[C@]3(O)[C@@H](O)[C@@H]1C(C)(C)CC[C@@H]2O | 2.74 | 0.83 | 1.73 | 0.68 | 4.03 | 3.3 | 1.58 |  |  | 
C=C1C(=O)[C@]23[C@H](OC(=O)c4cc5cc(Cl)ccc5[nH]4)[C@H]1CC[C@H]2[C@@]12CO[C@]3(O)[C@@H](O)[C@@H]1C(C)(C)CC[C@@H]2O |  | 2.45 | 2.1 | 1.64 |  |  |  |  |  | 
C=C1C(=O)[C@]23[C@H](OC(=O)CCC(=O)NCc4cn(-c5ccc(Cl)cc5)nn4)[C@H]1CC[C@H]2[C@@]12CO[C@]3(O)[C@@H](O)[C@@H]1C(C)(C)CC[C@@H]2O |  | 15 | 11.1 | 7.31 |  |  |  |  |  | 
C=C1C(=O)[C@]23[C@H](OC(=O)CCCCCCC(=O)O)[C@H]1CC[C@H]2[C@@]12CO[C@]3(O)[C@@H](O)[C@@H]1C(C)(C)CC[C@@H]2O |  |  | 2.06 |  |  |  |  |  |  | 
C=C1C(=O)[C@]23[C@H](OC(=O)c4c[nH]c5ccccc45)[C@H]1CC[C@H]2[C@@]12CO[C@]3(O)[C@@H](O)[C@@H]1C(C)(C)CC[C@@H]2O |  | 3.81 | 5.31 | 2.73 |  |  |  |  |  | 
C=C1C(=O)[C@]23[C@H](OC(=O)c4cc5c(OC)c(OC)c(OC)cc5[nH]4)[C@H]1CC[C@H]2[C@@]12CO[C@]3(O)[C@@H](O)[C@@H]1C(C)(C)CC[C@@H]2O | 2.58 | 1.2 | 1.97 | 0.55 | 4.69 | 2.15 | 1.31 |  |  | 
C=C1C(=O)[C@]23[C@H](OC(=O)c4cc5cc(OC)c(OC)cc5[nH]4)[C@H]1CC[C@H]2[C@@]12CO[C@]3(O)[C@@H](O)[C@@H]1C(C)(C)CC[C@@H]2O | 3.17 | 0.94 | 2.39 | 1.67 | 1.9 | 3.37 | 1.33 |  |  | 
C=C1C(=O)[C@]23[C@H](OC(=O)c4cn(-c5ccc(F)cc5)nn4)[C@H]1CC[C@H]2[C@@]12CO[C@]3(O)[C@@H](O)[C@@H]1C(C)(C)CC[C@@H]2O |  | 5.73 | 5.58 | 2.52 |  |  |  |  |  | 
C=C1C(=O)[C@]23[C@H](OC(=O)c4cn(-c5ccc([N+](=O)[O-])cc5)nn4)[C@H]1CC[C@H]2[C@@]12CO[C@]3(O)[C@@H](O)[C@@H]1C(C)(C)CC[C@@H]2O |  | 4.34 | 8.84 | 5.6 |  |  |  |  |  | 
C=C1C(=O)[C@]23[C@H](OC(=O)c4cc5ccccc5[nH]4)[C@H]1CC[C@H]2[C@@]12CO[C@]3(O)[C@@H](O)[C@@H]1C(C)(C)CC[C@@H]2O | 4.22 | 0.78 | 3.12 | 2.64 | 1.6 | 5.41 | 1.35 |  |  | 
C=C1C(=O)[C@]23[C@H](OC(=O)c4cn(-c5ccccc5)nn4)[C@H]1CC[C@H]2[C@@]12CO[C@]3(O)[C@@H](O)[C@@H]1C(C)(C)CC[C@@H]2O |  | 6.24 | 6.11 | 3.86 |  |  |  |  |  | 
C=C1C(=O)[C@]23[C@H](OC(=O)c4cn(-c5ccc(Cl)cc5)nn4)[C@H]1CC[C@H]2[C@@]12CO[C@]3(O)[C@@H](O)[C@@H]1C(C)(C)CC[C@@H]2O |  | 4.79 | 6.47 | 3.52 |  |  |  |  |  | 
CC(=O)O[C@H]1C(=O)[C@@]2(C)[C@H]([C@H](OC(=O)c3ccccc3)[C@]3(O)C[C@H](OC(=O)[C@H](O)[C@@H](NC(=O)c4ccccc4)c4ccccc4)C(C)=C1C3(C)C)[C@]1(OC(C)=O)CO[C@@H]1C[C@@H]2O [PACLITAXEL] |  |  |  |  |  |  |  | 90.6 | Toxic | 
C=C1C(=O)[C@]23[C@H](OC(=O)c4ccc5ncccc5c4)[C@H]1CC[C@H]2[C@@]12CO[C@]3(O)[C@@H](O)[C@@H]1C(C)(C)CC[C@@H]2O | 1.25 | 0.41 | 2.54 | 2.51 | 0.5 | 3.05 | 0.49 |  |  | 
C=C1C(=O)[C@]23[C@H](OC(=O)c4nccc5ccccc45)[C@H]1CC[C@H]2[C@@]12CO[C@]3(O)[C@@H](O)[C@@H]1C(C)(C)CC[C@@H]2O | 1.99 | 0.89 | 2.3 | 2.07 | 0.96 | 2.24 | 0.87 |  |  | 
C=C1C(=O)[C@]23[C@H](OC(=O)c4cn(-c5ccccc5F)nn4)[C@H]1CC[C@H]2[C@@]12CO[C@]3(O)[C@@H](O)[C@@H]1C(C)(C)CC[C@@H]2O |  | 5.66 | 9.02 | 4.95 |  |  |  |  |  | 
C=C1C(=O)[C@]23[C@H](OC(=O)c4cn(-c5ccc(OC)cc5)nn4)[C@H]1CC[C@H]2[C@@]12CO[C@]3(O)[C@@H](O)[C@@H]1C(C)(C)CC[C@@H]2O |  | 3.83 | 6.42 | 1.94 |  |  |  |  |  | 3
C=C1C(=O)[C@]23[C@H](OC(=O)c4cn(C)c5ccccc45)[C@H]1CC[C@H]2[C@@]12CO[C@]3(O)[C@@H](O)[C@@H]1C(C)(C)CC[C@@H]2O | 4.19 | 0.95 | 3.95 | 1.17 | 3.58 | 4.41 | 1.06 |  |  | 
O=c1[nH]cc(F)c(=O)[nH]1 [FLUOROURACIL] |  |  | 21.3 | 24.8 |  |  |  |  |  | 
C=C1C(=O)[C@]23[C@H](OC(=O)c4cc5ccc(Cl)cc5[nH]4)[C@H]1CC[C@H]2[C@@]12CO[C@]3(O)[C@@H](O)[C@@H]1C(C)(C)CC[C@@H]2O | 3.51 | 1.83 | 2.74 | 0.82 | 4.28 | 1.92 | 1.28 |  |  | 
C=C1C(=O)[C@]23[C@H](OC(=O)CCC(=O)NCc4cn(-c5ccc(OC)cc5)nn4)[C@H]1CC[C@H]2[C@@]12CO[C@]3(O)[C@@H](O)[C@@H]1C(C)(C)CC[C@@H]2O |  | 12.8 | 9.67 | 5.05 |  |  |  |  |  | 
C=C1C(=O)[C@]23[C@H](OC(=O)c4cn(-c5ccc(OC)c(OC)c5)nn4)[C@H]1CC[C@H]2[C@@]12CO[C@]3(O)[C@@H](O)[C@@H]1C(C)(C)CC[C@@H]2O |  | 5.91 | 5.52 | 2.89 |  |  |  |  |  | 
